Bioassay records: PubChem BioAssay, Johns Hopkins Ion Channel Center
Shown are actives, neighbours in structure and some others; about 2.3% of the full set was active somewhere.
TRPC4 block: inhibitors of mouse TRPC4 channel, primary screen, Fluo4 calcium, HEK293 TRPC4beta/mu-opioid cells. B-score at 10 µM. DAMGO-evoked Fluo4 calcium flux; stronger effect = lower value. actives 0.39% (n = 300,000);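 active = B-score over 3 SD under the library average, no early fluorescence shift, positive overall ratio signal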
Target sequence (Q9QUQ5 whole entry, looked up): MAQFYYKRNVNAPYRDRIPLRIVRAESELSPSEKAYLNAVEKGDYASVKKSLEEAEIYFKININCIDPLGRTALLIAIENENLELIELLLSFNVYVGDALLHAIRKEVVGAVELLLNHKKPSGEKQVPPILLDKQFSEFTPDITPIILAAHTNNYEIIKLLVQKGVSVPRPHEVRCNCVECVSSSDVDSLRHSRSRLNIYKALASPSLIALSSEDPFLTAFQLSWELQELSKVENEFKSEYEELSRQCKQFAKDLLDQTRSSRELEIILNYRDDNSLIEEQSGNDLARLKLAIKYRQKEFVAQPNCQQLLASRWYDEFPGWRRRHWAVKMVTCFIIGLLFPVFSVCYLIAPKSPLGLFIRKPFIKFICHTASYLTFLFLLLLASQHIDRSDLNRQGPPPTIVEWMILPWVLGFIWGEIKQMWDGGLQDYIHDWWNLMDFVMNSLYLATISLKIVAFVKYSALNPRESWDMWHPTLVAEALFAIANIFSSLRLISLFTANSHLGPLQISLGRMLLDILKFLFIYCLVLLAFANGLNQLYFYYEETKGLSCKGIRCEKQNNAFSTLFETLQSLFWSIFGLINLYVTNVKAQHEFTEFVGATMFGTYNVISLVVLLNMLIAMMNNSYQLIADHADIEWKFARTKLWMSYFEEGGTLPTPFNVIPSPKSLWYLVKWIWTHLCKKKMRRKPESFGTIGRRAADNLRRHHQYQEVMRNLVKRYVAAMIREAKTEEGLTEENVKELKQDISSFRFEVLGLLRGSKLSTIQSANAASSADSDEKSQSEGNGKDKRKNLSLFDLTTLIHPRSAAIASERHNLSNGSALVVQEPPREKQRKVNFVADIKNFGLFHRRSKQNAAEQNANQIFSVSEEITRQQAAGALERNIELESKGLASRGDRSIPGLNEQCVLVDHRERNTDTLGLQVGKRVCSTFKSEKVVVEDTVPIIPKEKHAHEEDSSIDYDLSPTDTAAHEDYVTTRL
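Assay system: HEK293 cells with stable TRPC4beta plus mu-opioid receptor expression. Dosing: single dose. Measured by: Fluo4 Ca2+ flux fluorescence. Also added: DAMGO in two steps, submaximal then maximal. Read-out: B score from integrated Fluo4 fluorescence ratio.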
TRPC4 PAM: positive allosteric modulators of TRPC4, primary screen, cell-based, mouse TRPC4beta, HEK293 mu-opioid, Fluo-4 calcium; Short transient receptor potential channel 4 (Mus musculus), Q9QUQ5; DAMGO EC20, Fluo-4 Ca2+ flux; stronger effect = higher value; B-score at 10 µM; actives 0.42% (n = 310,000); AID 2227, 2009;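 active = B-score of calcium response area above 5 SD of library B-scores, with initial fluorescence ratio within 5 SD of library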
TRPC4 act: activators of mouse TRPC4 channel, primary screen, Fluo4 calcium, HEK293 TRPC4beta/mu-opioid cells | Short transient receptor potential channel 4 (Mus musculus), Q9QUQ5 | Fluo4 calcium fluorescence; stronger effect = higher value | B-score at 10 µM | actives 0.49% (n = 310,000) | AID 2237, 2010;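 active = B-score above 5 SD of library B-scores, and initial fluorescence ratio not above library mean plus 5 SD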;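 also: positive B-score marks a calcium rise read as TRPC4 activation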
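System: HEK293 cells stably co-expressing mouse TRPC4beta and mu-opioid receptor; Schedule: Fluo4 dye loading 45 min at room temperature, 110 s recording; Detection: Fluo4 fluorescence, kinetic; Evaluation: B-scored integrated calcium fluorescence ratio; Controls: buffer (low) and maximal DAMGO (high).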
TRPC6 inh: mouse TRPC6 channel inhibitors, primary screen, cell-based, HEK293, membrane potential dye | ACh-evoked depolarization; stronger effect = lower value | B-score at 10 µM | actives 1.1% (n = 310,000);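 active = B-score under library mean minus 3 SD, initial fluorescence not abnormally high, positive integrated signal ratio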;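 also: B-score derived from integrated fluorescence ratio over the kinetic read; more negative B-score means stronger inhibition of depolarization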
TRPC6 activator: mouse TRPC6 channel activators, primary screen, cell-based, HEK293, membrane potential dye | Short transient receptor potential channel 6 (Mus musculus), Q61143 | HEK293-TRPC6 membrane potential dye fluorescence; stronger effect = higher value | B-score at 10 µM | actives 0.13% (n = 310,000) | AID 2550, 2010;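 active = B-score of the integrated fluorescence ratio above library mean plus 3 SD, and starting fluorescence ratio within library mean plus 5 SD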;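 also: higher score means more depolarization so channel activation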
TRPC4 spec 2: second selectivity test of TRPC6 inhibitors: effect on mouse TRPC4 | shares compounds with TRPC6 inh | HEK293 TRPC4/MOR, membrane potential dye fluorescence; channel activated by saturating DAMGO dose | inhibition, % at 10 µM | actives 42% (n = 920) | AID 2776;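 active = compounds whose fluorescence signal differed from control wells by over 3 SD, either direction, in both duplicate plates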
TRPC4 spec: mouse TRPC4 modulation by TRPC6 hits, confirmation, selectivity assay for TRPC6 inhibitor project, cell-based, HEK293 TRPC4/mu-opioid, membrane potential dye; AID 2777, 2010; actives 61% (n = 920); activity change, negative = inhibition, % at 10 µM; membrane potential fluorescence; shares compounds with TRPC6 inh;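 active = rise or fall in signal beyond 3 SD of buffer-only wells in both replicate plates, either sign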;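 also: integrated kinetic ratio of fluorescence range over baseline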
HEK293 MPD ctr 2-1: nonspecific membrane potential effects, parental HEK293, confirmation, counter-screen for TRPC6 inhibitor project, cell-based, second counter screen; signal change vs control, % at 10 µM; shares compounds with TRPC6 inh; actives 31% (n = 920); parental HEK293 membrane potential dye fluorescence; maximal acetylcholine challenge after compound addition;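 active = membrane potential signal moving either way by over 3 SD of the maximum-effect control, in both duplicate plates, meaning non-specific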
HEK293 MPD ctr-1: membrane potential modulation in parental HEK293, confirmation, counter-screen for TRPC6 inhibitor project, cell-based | shares compounds with TRPC6 inh | membrane potential signal change, % at 10 µM | parental HEK293 membrane potential dye fluorescence | actives 60% (n = 920);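 active = membrane potential signal shifting up or down by more than 3 SD of buffer-only wells, on both duplicate plates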
HEK293 MPD ctr-2: parental HEK293 membrane potential modulation, confirmation, counter-screen for TRPC6 modulator project, cell-based; shares compounds with TRPC6 inh; membrane potential dye fluorescence; membrane potential signal change, % at 10 µM; actives 51% (n = 2,400); AID 488924, 2010;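 active = membrane potential signal moves up or down beyond 5 SD from buffer-only wells, on both duplicate plates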
HEK293 MPD ctr 2-2: second check of TRPC6 modulator effects in parental HEK293 cells | shares compounds with TRPC6 inh | membrane potential dye fluorescence; after compound, maximal acetylcholine stimulation | inhibition, % at 10 µM | actives 14% (n = 2,400) | AID 488926;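 active = membrane potential signal drops by more than 5 SD from the mean control signal, in both duplicate plates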
TRPC4/MOR mod: TRPC4 modulation by TRPC6 hit compounds, confirmation, selectivity assay for TRPC6 modulator project, cell-based, HEK293 TRPC4/mu-opioid, membrane potential dye, mouse | shares compounds with TRPC6 inh | membrane potential fluorescence | percent change from control (negative = decrease, positive = increase), % at 10 µM | actives 69% (n = 2,400);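 active = membrane potential signal moved up or down beyond 5 SD of buffer control wells, in both duplicate plates, actives on both sides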
TRPC4/MOR inh 2: mouse TRPC4 off-target activity of TRPC6 modulators, second screen; AID 488928; inhibition, % at 10 µM; actives 55% (n = 2,400); HEK293 TRPC4/mu-opioid, membrane potential dye fluorescence; stimulated with maximal-effect DAMGO; shares compounds with TRPC6 inh;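 active = drop in membrane potential signal beyond 5 SD of the control wells in both duplicate plates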;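 also: TRPC4 counter screen for TRPC6 hits run under conditions tuned for TRPC6 not TRPC4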
TRPC6 block conf: mouse TRPC6 channel inhibitors, confirmation, HEK293 cells, membrane potential dye, duplicate; shares compounds with TRPC6 inh; ACh-evoked depolarization; inhibition, % at 10 µM; actives 43% (n = 3,300);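 active = fluorescence ratio falls more than 5 SD below the full-stimulation control mean, in both duplicate runs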;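 also: integrated fluorescence ratio of peak minus minimum over baseline after agonist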
TRPC6 act confirm: mouse TRPC6 channel activators, confirmation, HEK293 cells, membrane potential dye, duplicate | HEK293-TRPC6 membrane potential dye fluorescence, FDSS | actives 11% (n = 2,800) | activation, % at 10 µM | AID 488961, 2010 | shares compounds with TRPC6 inh;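 active = ratio signal rise beyond 5 SD above unstimulated control wells' mean, seen in both duplicate runs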
Large screens that a line does not name were inactive (follow-up assays come after a bar, where shown).

COc1ccccc1N1CC(O)=C(c2nc3ccccc3c(=O)[nH]2)C1=N	TRPC6 inh -5 | HEK293 MPD ctr-2 inactive | HEK293 MPD ctr 2-2 inactive | TRPC4/MOR mod 9.0% | TRPC4/MOR inh 2 inactive | TRPC6 block conf inactive
COc1ccc(N2CCN(c3cc(C)nc4ccc(OC)cc34)CC2)cc1	TRPC6 inh -5.6 | HEK293 MPD ctr-2 -228% | HEK293 MPD ctr 2-2 inactive | TRPC4/MOR mod -42% | TRPC4/MOR inh 2 65% | TRPC6 block conf 62% | TRPC6 act confirm inactive
COc1ccccc1C(c1nnnn1C(C)(C)C)N1CCN(Cc2ccncc2)CC1 (stereo not drawn)	none
Cc1cc(N2CCOCC2)nc2ccc(NC(=O)CCC(=O)N3CCN(c4ccccc4F)CC3)cc12	TRPC6 inh -6.6 | HEK293 MPD ctr-2 -67% | HEK293 MPD ctr 2-2 inactive | TRPC4/MOR mod -16% | TRPC4/MOR inh 2 inactive | TRPC6 block conf inactive | TRPC6 act confirm inactive
O=C(O)[C@H](Cc1c[nH]c2ccccc12)Nc1ncccc1[N+](=O)[O-]	none
CC1(C)CNC(=O)c2sc(NC(=O)c3ccccc3Cl)nc2C1	none
OC(COc1ccccc1F)CN1CCC(Cc2ccccc2)CC1 (stereo not drawn)	TRPC6 inh -5.1 | HEK293 MPD ctr-2 155% | HEK293 MPD ctr 2-2 inactive | TRPC4/MOR mod 25% | TRPC4/MOR inh 2 44% | TRPC6 block conf inactive
O=c1c2ccccc2nc(SCCN2CCCCC2)n1CCc1ccccc1	TRPC6 inh -7.8 | TRPC4 spec 2 42% | TRPC4 spec inactive | HEK293 MPD ctr 2-1 inactive | HEK293 MPD ctr-1 inactive | TRPC6 block conf 68% | TRPC6 act confirm inactive
CN1CCN(c2ccccc2NC(=O)COc2ccc(Br)cc2)CC1	TRPC6 inh -5.1 | HEK293 MPD ctr-2 inactive | HEK293 MPD ctr 2-2 inactive | TRPC4/MOR mod 18% | TRPC4/MOR inh 2 inactive | TRPC6 block conf inactive | TRPC6 act confirm inactive
Cc1c(CCCN)c2ccccc2n1Cc1ccccc1	TRPC6 inh -7.3 | TRPC4 spec 2 55% | TRPC4 spec inactive | HEK293 MPD ctr 2-1 inactive | HEK293 MPD ctr-1 -196% | TRPC6 block conf inactive | TRPC6 act confirm inactive
CN(C)CCOC(=O)C12CC3CC(CC(C3)C1)C2	none
CC#CC(=O)N1CCC(Oc2cccc(C(=O)NCc3ccccn3)c2)CC1	none
CCOC(=O)c1c(NC(=O)CN2C(=O)NC3(CCC(C)CC3)C2=O)sc(C(=O)N(C)C)c1C (stereo not drawn)	none
O=C(NCCN1CCCC1)c1ccc2c(c1)N(Cc1cccc(Cl)c1)C(=O)c1ccccc1S2(=O)=O	none
CCN(CC)CCOC(=O)C1c2ccccc2Oc2ccccc21	TRPC6 inh -10 | TRPC4 spec 2 inactive | TRPC4 spec 7.9% | HEK293 MPD ctr 2-1 28% | HEK293 MPD ctr-1 6.7% | TRPC6 block conf 81%
COc1cc(C(=O)OCc2cc(=O)oc3c(C)c(C)ccc23)ccc1OC(F)F	none
COc1cccc(NC(=S)N(CCC(C)C)C2CCN(C(C)=O)CC2)c1	none
NCCN1C(=O)S/C(=C\c2ccc3c(c2)OCO3)C1=O	TRPC6 inh -5.4 | HEK293 MPD ctr-2 inactive | HEK293 MPD ctr 2-2 inactive | TRPC4/MOR mod -9.5% | TRPC4/MOR inh 2 42% | TRPC6 block conf 36% | TRPC6 act confirm inactive
CCOC(=O)Nc1ccc2c(c1)OCO2	TRPC6 inh -5.6 | HEK293 MPD ctr-2 inactive | HEK293 MPD ctr 2-2 inactive | TRPC4/MOR mod inactive | TRPC4/MOR inh 2 inactive | TRPC6 block conf inactive | TRPC6 act confirm inactive
CCOC(=O)C1(CC2CCCCO2)CCN(Cc2cc(F)ccc2-n2cccn2)CC1 (stereo not drawn)	TRPC4 act 91
O=C(N/N=C/c1ccc([N+](=O)[O-])s1)c1ccccc1Br	none
CCc1ccc2nc3nc(C)cc(C)c3c(N)c2c1	TRPC4 block -6
Cc1ccc2cccc(S(=O)(=O)N3CCCc4ccccc43)c2n1	none
c1ccc(OCCN2CCN(C(c3ccccc3)c3ccccc3)CC2)cc1	none
CCOP(=O)(NC(c1ccccc1)c1nc2ccccc2[nH]c1=O)OCC (stereo not drawn)	none
